Activity calls are given as the source filed them. Rule as the data show it, unless noted: active = inhibition above about 31%; inactive = the rest.
Legend:
[1] = HUVEC growth inhibition – cell-based, human, primary screen (AID 575;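 active = viability at or below 30% in both replicate assays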;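 also: 100% = median of untreated cell wells with 0.1% DMSO on each plate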); details: HUVEC proliferation, CellTiter-Glo luminescence, 72 h; at 10 µM; stronger effect = lower value
Summary of the method: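 System – primary HUVEC, no more than 12 passages · Medium – Low-serum (2% FBS) EBM, supplemented · Times – 72 h exposure, 37 °C, 5% CO2, 30 min RT equilibration · Measured by – luminescent ATP assay · Read-out – % viability relative to median vehicle-well signal on each plate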

[2] = growth inhibitors of H69AR lung tumor, primary screen, human, duplicate replicates (AID 580;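 active = viability at or under a set limit in both replicates, limit being median viability minus 3 SD, cut at about 48% in these data, passing the limit was not always enough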;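 also: 100% = mean luminescence of untreated wells and 0% = no signal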); details: H69AR lung tumor cells viability, ATP luminescence, 72 h; at 10 µM; stronger effect = lower value
[3] = reversal of MRP1-mediated doxorubicin resistance, pilot screen, H69AR cells, doxorubicin co-treatment (AID 601;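 active = viability loss from added drug above about 55%, and viability with drug at most 40%, in both replicates, limit read from the data, passing the limit was not always enough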); details: CellTiter-Glo, 72 h, at 10 µM; for differential viability (reversal): stronger effect = higher value
[4] = 384-well plate pilot, post-Golgi transport modulator project, inhibition of yeast transport mutant growth (AID 636); details: absorbance 615 nm, about 18 h, stronger effect = higher value
[5] = growth suppression of yeast trafficking mutant, preliminary HTS, modulators of trafficking downstream of Golgi apparatus project, 1536-format plate, OD 615 nm (AID 637; in the data active = inhibition above about 30%); details: yeast transport mutant growth, absorbance 615 nm, 18 h; stronger effect = higher value
[6] = H69AR cells + 2 uM doxorubicin, measured here: viability with 2 uM doxorubicin, stronger effect = lower value
[7] = H69AR cells, compound alone cytotoxicity

Structure (SMILES) | viability [1] | viability [2] | differential viability (reversal) ([3]; H69AR cells + 2 uM doxorubicin) | viability [3, 6] [%] | viability [3, 7] [%] | inhibition [4] | inhibition [5]
O=C(c1ccc2c(c1)OCO2)N1CCNc2ccccc2C1 | 90.4% (inactive) | 99.6% (inactive) | 11.9% (inactive) | 87.7 | 99.6 | 0.65% (inactive) | 3.17% (inactive)
CN(C)C(=O)C12CCC(C)(c3nc4ccccc4nc31)C2(C)C (configuration not stated) | 105% (inactive) | 88.8% (inactive) | 2.95% (inactive) | 85.8 | 88.8 | 3.03% (inactive) | -4.6% (inactive)
Cc1nn(Cc2ccccc2Cl)c(C)c1NC(=O)C1C2CCC(O2)C1C(=O)O (configuration not stated) | 93.8% (inactive) | 90.9% (inactive) | 3.11% (inactive) | 87.8 | 90.9 | -1.97% (inactive) | -7.14% (inactive)
Clc1ccccc1-c1nnc2sc(-c3ccccn3)nn12 | 93.8% (inactive) | 86.3% (inactive) | 8.48% (inactive) | 77.8 | 86.3 | -1.97% (inactive) | 4.6% (inactive)
Cc1ccc(Nc2cc(C)nc3nnnn23)cc1 | 78.5% (inactive) | 93.4% (inactive) | 8.3% (inactive) | 85.1 | 93.4 | -5.06% (inactive) | -2.06% (inactive)
COc1cccc(CC(NC(C)=O)C(=O)NC2CCN(c3c4c(nc5ncnn35)CCC4)CC2)c1 (configuration not stated) | 90.4% (inactive) | 96.1% (inactive) | 8.17% (inactive) | 87.9 | 96.1 | -6.18% (inactive) | 3.17% (inactive)
COc1ccc(NC(=O)N2CCC(O)(c3cccnc3)CC2)c(OC)c1 | 83.6% (inactive) | 98.4% (inactive) | 12.3% (inactive) | 86.1 | 98.4 | -1.43% (inactive) | -1.11% (inactive)
COc1ccc(N(CC(=O)Nc2ccccc2SC)S(C)(=O)=O)cc1OC | 113% (inactive) | 98.2% (inactive) | 7.5% (inactive) | 90.7 | 98.2 | -2.63% (inactive) | 1.75% (inactive)
Cc1ccccc1OCCn1c(=O)oc2ccccc21 | 82.3% (inactive) | 91.5% (inactive) | 16.8% (inactive) | 74.7 | 91.5 | -5.07% (inactive) | 2.38% (inactive)
O=C(c1ccc(CNS(=O)(=O)c2cccc(C(F)(F)F)c2)cc1)N1CCOCC1 | 102% (inactive) | 92.9% (inactive) | 12% (inactive) | 80.9 | 92.9 | -8.67% (inactive) | 1.43% (inactive)
COc1cccc(OC)c1C(=O)Nc1ccccc1N1CCCC1 | 91.1% (inactive) | 91.6% (inactive) | 6.71% (inactive) | 84.9 | 91.6 | -1.71% (inactive) | -2.86% (inactive)
CN(CC(=O)N1CCN(c2ccccn2)CC1)S(=O)(=O)c1ccc2ccccc2c1 | 81.5% (inactive) | 89% (inactive) | 9.23% (inactive) | 79.8 | 89 | -2.63% (inactive) | -3.33% (inactive)
O=C(Nc1ccc(N2CCOCC2)cc1)C1CC1 | 109% (inactive) | 97.1% (inactive) | 8.07% (inactive) | 89 | 97.1 | -5.33% (inactive) | 3.49% (inactive)
Cn1c(=O)n(C)c2cc(NC(=O)C(F)(F)F)ccc21 | 68.9% (inactive) | 97.4% (inactive) | 11.6% (inactive) | 85.8 | 97.4 | -0.92% (inactive) | -7.94% (inactive)
COC(=O)Cc1[nH]nc2c1C(C1C=CCCC1)C(C#N)=C(N)O2 (configuration not stated) | 49.3% (inactive) | 95.8% (inactive) | 7.65% (inactive) | 88.2 | 95.8 | -4.21% (inactive) | 3.33% (inactive)
Cc1cc(C(F)(F)F)nc(SCC(=O)NC2=NC(=O)C(C)S2)n1 (configuration not stated) | 96% (inactive) | 100% (inactive) | 16.8% (inactive) | 83.6 | 100 | -2.27% (inactive) | -7.3% (inactive)
CC(C)[C@H](NC(=O)OC(C)(C)C)c1nnc(S(=O)(=O)Cc2c(F)cccc2Cl)o1 | 69.5% (inactive) | 1.65% (active) | 0.065% (inactive) | 1.58 | 1.65 | -2.76% (inactive) | 9.02% (inactive)
COc1ccc(C(=O)N2CCOCC2)cc1Br | 116% (inactive) | 101% (inactive) | 5.83% (inactive) | 95 | 101 | -2.24% (inactive) | -4.92% (inactive)
Cc1cc(C)c(C#N)c(SCc2ccc(C#N)cc2)n1 | 44.7% (inactive) | 68.5% (inactive) | -7.06% (inactive) | 75.6 | 68.5 | -2.27% (inactive) | -2.86% (inactive)
O=C(CSc1nnc2c3cc(F)ccc3nc(-c3ccccc3)n12)N1CCOCC1 | 77% (inactive) | 72.6% (inactive) | 0.06% (inactive) | 72.5 | 72.6 | 0.27% (inactive) | 1.59% (inactive)
CC(=O)Nc1ccc(N2CCN(Cc3ccccc3F)CC2)cc1 | 88.8% (inactive) | 92.5% (inactive) | 8.67% (inactive) | 83.8 | 92.5 | -0.91% (inactive) | 1.11% (inactive)
